Test results reported in the EternaBench riboswitch data.

System: MS2 coat protein
Test: apparent Kd, MS2 coat protein; higher = weaker binding; RNA-MaP array
Outline: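 For each design, the apparent Kd is the median of binding-curve fits across its clusters. Designs measured on fewer than 10 clusters were dropped. The RNAs were transcribed from sequenced DNA templates on an Illumina sequencing chip and incubated at room temperature, with or without input ligand, with fluorescently labeled MS2 coat protein at 1.5 nM to 3 μM.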

[1] = designed as: OFF switch for theophylline, no ligand
[2] = ligand present: theophylline, designed as: OFF switch for theophylline
[3] = designed as: ON switch for flavin mononucleotide, no ligand
[4] = ligand present: flavin mononucleotide, designed as: ON switch for flavin mononucleotide
[5] = designed as: OFF switch for flavin mononucleotide, no ligand
[6] = ligand present: flavin mononucleotide, designed as: OFF switch for flavin mononucleotide

Sequence | apparent Kd [5] | apparent Kd [6] | other results
ACACGUGACAAGGAUACCAGCCUGGCUAGUUCAAACCCUCACAUGAGGAUCACCCAUGUAGGCCCUUGGCAGCCUAUAGUCUAAG |  |  | apparent Kd [1]: 31.9 nM; apparent Kd [2]: 83.9 nM
CGCGACUUCAGAGGAUAUGUGCGUGUCACAUGAGGAUCACCCAUGUAAGGUUACCUACGACCGGGACAGAAGGCUGACCCAAAA |  |  | apparent Kd [3]: 61 nM; apparent Kd [4]: 19.6 nM
ACAUGAGGAUCACCCAUGUUUGGGCAAAGAUUGAUUGACACGAGAAGGGCCCGCGUACGUCGUAGGCAGGAUAUCGAGUACCGG | 32.2 nM | 31.1 nM | 
CUCCUCGUAGGAUAUCGCACCGCGUACAUGAGGAUCACCCAUGUGAUUCUAUAGAUUAAGCGAGAAGGACGACAGG | 376 nM | 269 nM | 
CGCAGGGCCCAGAAGGGCAUAAUGUUAGACUACAUGAGGAUCACCCAUGUGCCACGAGAGGUUGUGCAGGAUAUGGAUCUAUUG |  |  | apparent Kd [3]: 56.7 nM; apparent Kd [4]: 23.9 nM
UCAAGCAUGGAGAAGGCCCGGGUUGACACGUCGGGAGGAUAUCCAGACUCACAUGAGGAUCACCCAUGUUAUUGCGGCGACUCC | 40.3 nM | 57 nM | 
CACACCGAAGGAUAUACUACUGCUAUUUAGAGUGAGGGCGAACAUGAGGAUCACCCAUGUAGAAGGUCGAGAAA | 17.5 nM | 20.6 nM | 
AGAACCAUAGUAGGAUAUGAGACGUUAUUGGUAACAGAAGGACUAGCUGUAACAUGAGGAUCACCCAUGUGGGCCGGACAGAGG |  |  | apparent Kd [3]: 14.1 nM; apparent Kd [4]: 11.5 nM
AUUAGAAUGCGAGGAUAUGGUAAAUUCAUGCAUCCAGAAGGCGCGUCAGUAGAACAUGAGGAUCACCCAUGUGAUUGUUGUGGC | 22.8 nM | 26.9 nM | 
AGAUCUAACGCAGGAUAUAGUGCGGGAAAACCUAAACAUGAGGAUCACCCAUGUCUGCUACAAAGCUAGAAGGGCGUUCGGGAA |  |  | apparent Kd [3]: 46.4 nM; apparent Kd [4]: 23.8 nM
AGCGUGUAAGGAUAUUGAUCUCCACUUCUGUAGGUCGGUGACAAGAAGGUACAUGAGGAUCACCCAUGUCCAUG | 19.8 nM | 21.7 nM | 
CCAGCGAGUUAGACCUUACAUGAGGAUCACCCAUGUUGGCGUAGAAGGACGCUCAUAAGCACUGCGUAGGAUAUACUCACCAAU | 7.99 nM | 10.4 nM | 
ACAUGAGGAUCACCCAUGUGUCUCCUUUCCAUUACGAUCUUUAGAAGGGUCCGCAAACACUCUGGACAGGAUAUAAAGUAUGGC | 13.4 nM | 12.2 nM | 
UUUAUACAUGAGGAUCACCCAUGUGAGGAUAUAAAGGCGGACACUGCUGUCGAUCGCUUUAGAAGGCACUGGAU | 15.8 nM | 20 nM | 
GUUACAUGAGGAUCACCCAUGUGGGCUGUAUGUAGCGCACCUGAGGAUAUGGCCCGGAGGUAGGACCAGAAGGCAGCGAAGAGC | 65.4 nM | 55.3 nM | 
CCCAUUGAGGAGGAUAUACUAUUGGAGACUCUCGUAGAAGGCCUGACAUGAGGAUCACCCAUGUACGUGAUAUC | 121 nM | 76.7 nM | 
GACUGGAGGAGAGGAUAUGCAAAGACUCUAUUCGCAGAAGGCUCGUGCGGUCAACAUGAGGAUCACCCAUGUCUGGCGACAUGC | 6.26 nM | 8.62 nM | 
ACAUACUUGGGAGGAUAUAUGUUCGUACGCUCGAUAGAAGGCCCAGAAGUAUAAGACAUGAGGAUCACCCAUGUGGCAAGCGUU |  |  | apparent Kd [3]: 11.4 nM; apparent Kd [4]: 8.78 nM
UGCGAUGAACCUGAUACCAGAUGUAUUUGCUCCUCGGACAACAUGAGGAUCACCCAUGUCAUCCCUUGGCAGCAGGAGCGAAAGC |  |  | apparent Kd [1]: 11.9 nM; apparent Kd [2]: 44.1 nM
UAGGUUCUAGUUUCUGCACAUGAGGAUCACCCAUGUUUAGUAAAGGAUAUCACGGUAAGUCGACGUGAGAAGGUUACGUUAGGG | 33.6 nM | 37 nM | 
